Screening data (PubChem)
PAX8 inh HTS = PAX8 transcriptional activity inhibition | inhibition, % at 12.6 µM | AID 652154 | RMG-I TPO-luciferase reporter, SteadyGlo, 24 h | hit rate 1.2% among 360,000;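 active = mean replicate inhibition at least 60% with every replicate also reaching 60%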;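 also: luciferase light reporting Pax8 driven TPO promoter activity; plate controls were median of neutral control wells for no effect and mitoxantrone controls for full effect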
FN deposition inh = fibronectin deposition inhibition; AH1F fibroblasts, Alexa488-fibronectin deposition fluorescence, overnight; inhibition, % at 12.6 µM; hit rate 0.086% among 350,000; AID 743247;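 active = mean inhibition across replicates of 30% or more, regardless of how many single replicates reach that level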;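 also: positive control wells lacked labelled fibronectin entirely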
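Measured by – fluorescence 485/525 nm · System – AH1F fibroblast monolayer, labelled fibronectin deposition · Amount – 10000 cells per well · Buffer or medium – serum-reduced DMEM (2% serum) · Doses – single dose, pinned · Also added – fluorescent fibronectin at 24 nM final · Schedule – 1 h cell attachment, overnight exposure to compound and label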
EWS-Fli inh = inhibitors of EWS/Fli oncoprotein transcriptional activity | inhibition, % at 12.6 µM | hit rate 0.67% among 350,000 | AID 651661 | A673 NR0B1-luciferase reporter, viability-normalised;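 active = mean inhibition of at least 50% after viability correction, with every replicate also passing that limit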;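 also: firefly luciferase signal divided by Alamar Blue viability fluorescence both relative to DMSO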
HIV Env fusion = blocks HIV Env-driven cell-cell fusion; HeLa-JRFL Env/CEM21 cell fusion, luciferase; inhibition, % at 12.3 µM; hit rate 1.1% among 360,000;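 active = mean replicate inhibition score of at least 50 and every replicate individually at or above 50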;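 also: 0% = plate neutral controls and 100% = maraviroc near 300 nM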
FGF22 binding = FGF22 (human) thermal shift binding; Q9HCT0; recombinant FGF22 thermal shift, SYPRO orange fluorescence; percent of sucrose octasulfate shift, DMSO zero; hit rate 1.5% among 340,000; activity (Tm shift, normalised), % at 9.99 µM;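 active = mean Tm shift, scaled 0 neutral to 100 positive control, at about 1.3% or above, every replicate too, limit read from the data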
Target sequence (Q9HCT0 whole entry, looked up): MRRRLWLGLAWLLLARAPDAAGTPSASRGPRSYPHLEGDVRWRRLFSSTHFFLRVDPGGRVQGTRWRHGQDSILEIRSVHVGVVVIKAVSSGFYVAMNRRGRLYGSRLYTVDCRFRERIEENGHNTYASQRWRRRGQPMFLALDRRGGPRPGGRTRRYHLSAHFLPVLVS
PGC1a acetyl inh = PGC1a acetylation modulation, inhibitor mode; hit rate 0.17% among 350,000; U2OS PGC1a acetylation, AlphaScreen anti-acetyl-lysine; with virally co-expressed GCN5 acetyltransferase; inhibition, % at 15.6 µM;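 active = every replicate shows inhibition of at least 40%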;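 also: 0% = neutral control wells and 100% = positive control wells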
* hit, by the source's call; [ ] = another dose, or the depositor's remark. Most compounds without a hit are left out; they make up all but 3.1% or so of the library.

Screening Nc1ccc2c(c1)C(=O)c1ccccc1-2 returned PAX8 inh HTS -2.1, FN deposition inh -11.0, EWS-Fli inh -6.2, HIV Env fusion -11.6, FGF22 binding 0.2 and PGC1a acetyl inh -7.8.
Screening CC(=O)c1c(C)[nH]c(C(=O)OCC(=O)Nc2ccc(Cl)c(S(=O)(=O)N(C)C)c2)c1C returned PAX8 inh HTS 33.4, FN deposition inh 2.1, EWS-Fli inh 16.3, HIV Env fusion 78.8*, FGF22 binding -0.6 and PGC1a acetyl inh -6.4.
O=S(=O)(N[C@H]1CC[C@@H](CCn2cc(Cc3ccccc3)nn2)O[C@H]1CO)c1ccccc1F was read as FN deposition inh -3.5, FGF22 binding 0.5 and PGC1a acetyl inh -5.1.
Screening CC1CCCCC12NC(=O)N(CC(=O)Nc1ccccc1N1CCOCC1)C2=O (centres undefined) returned PAX8 inh HTS -6.0, FN deposition inh 5.2, EWS-Fli inh -9.1, HIV Env fusion 9.4 and FGF22 binding 43.5*.
Screening C[C@H]1CN([C@@H](C)CO)C(=O)c2cc(NC(=O)C3CC3)ccc2O[C@H]1CN(C)Cc1ccc(C(F)(F)F)cc1 returned PAX8 inh HTS -12.7, EWS-Fli inh -10.8, HIV Env fusion -6.4[16.7 µM], FGF22 binding -0.6 and PGC1a acetyl inh 5.2.
For CCCN1C[C@H](C)[C@H](OC)CN(C)C(=O)c2cc(NC(=O)c3cnccn3)ccc2OC[C@H]1C the results were FN deposition inh -3.3, EWS-Fli inh 0.6, HIV Env fusion -2.6[16.7 µM], FGF22 binding -0.7 and PGC1a acetyl inh -2.8.
`O=C(C[C@@H]1C=C[C@@H](NC(=O)Nc2cccc(F)c2)[C@H](CO)O1)NCC1CC1` gave PAX8 inh HTS 0.8, FN deposition inh 0.6, EWS-Fli inh -3.3, HIV Env fusion 23.4[16.7 µM], FGF22 binding -0.1 and PGC1a acetyl inh -2.4.
C[C@H]1CN([C@@H](C)CO)C(=O)c2c(c3ccccc3n2C)-c2ccccc2CO[C@H]1CN(C)C(=O)C1CC1 was read as PAX8 inh HTS -1.8, FN deposition inh -2.6, EWS-Fli inh -3.6, HIV Env fusion 61.2*[16.7 µM], FGF22 binding 0.2 and PGC1a acetyl inh 11.0.
For CNC(=O)C[C@@H]1CC[C@@H]2[C@@H](COc3ccc(NC(=O)NC(C)C)cc3C(=O)N2C)O1 the results were PAX8 inh HTS 14.6, FN deposition inh 1.3, EWS-Fli inh -1.4, HIV Env fusion -10.4[16.7 µM], FGF22 binding -0.1 and PGC1a acetyl inh 0.8.
COC(=O)C1=C(C)N(Cc2ccc(Cl)cc2)C(=S)NC1c1ccc(F)cc1 (centres undefined) was read as PAX8 inh HTS 4.1, FN deposition inh -6.4, EWS-Fli inh -2.7, HIV Env fusion 24.3 and FGF22 binding 0.1.
For COc1ccc(OC(F)(F)F)cc1CC1(C)C(=O)Nc2ccc(-c3ccsc3)cc21 (centres undefined) the results were PAX8 inh HTS -12.9, FN deposition inh -1.9, EWS-Fli inh -4.4, HIV Env fusion 58.5*, FGF22 binding -0.1 and PGC1a acetyl inh -12.3.
For CCCNC(=O)C[C@@H]1C[C@H]2c3cc(NC(=O)Cc4ccncc4)ccc3O[C@H]2[C@H](CO)O1 the results were PAX8 inh HTS -1.4, FN deposition inh -9.6, EWS-Fli inh 5.5, HIV Env fusion 97.9*[16.7 µM], FGF22 binding 0.1 and PGC1a acetyl inh -2.2.
For Cc1ccccc1COC(=O)c1cc([N+](=O)[O-])ccc1N1CCOCC1 the results were PAX8 inh HTS 24.0, FN deposition inh 4.0, HIV Env fusion 22.6 and FGF22 binding 0.2.
For COc1ccc(C(=O)N/C(=C\c2cc(OC)c(OC)cc2[N+](=O)[O-])C(=O)NCC(=O)O)cc1 the results were PAX8 inh HTS 7.5, FN deposition inh -5.6, EWS-Fli inh 6.4, HIV Env fusion -15.1, FGF22 binding 43.2* and PGC1a acetyl inh -0.7.
CC(C)C#Cc1cnc2c(c1)C(=O)N([C@@H](C)CO)C[C@@H](C)[C@H](CN(C)C(=O)Nc1ccc(F)cc1)O2 was read as PAX8 inh HTS -0.8, FN deposition inh -5.4, EWS-Fli inh -28.2, HIV Env fusion -9.4[16.7 µM], FGF22 binding 0.0 and PGC1a acetyl inh 5.4.
For CN1c2ccc(C3=CCCCC3)cc2[C@H]2[C@H](CCN2C(=O)C2CCC2)[C@@H]1CO the results were PAX8 inh HTS 69.2*, FN deposition inh 4.2, EWS-Fli inh -0.3, HIV Env fusion 33.5[16.7 µM] and PGC1a acetyl inh 9.3.
`Clc1nc(NCCN2CCOCC2)nc(NCc2ccccc2)n1` gave PAX8 inh HTS -14.8, FN deposition inh -1.0, EWS-Fli inh 3.9, HIV Env fusion -100.7, FGF22 binding 43.7* and PGC1a acetyl inh 2.1.
